According to ChEMBL document CHEMBL1955837 (J Med Chem, 2012):
Calls of active or inactive are those of the source. The calls are words filed in the database; no cut-off is given here.

Columns and labels:
[1] = molecular target: T1, Nitric oxide synthase 3 (Homo sapiens, UniProt P29474); assay: Inhibition of human recombinant eNOS expressed in baculovirus infected insect Sf9 cells assessed as conversion of [3H]L-arginine to [3H]L-citrulline incubated for 15 mins prior to substrate addition measured after 45 mins by liquid scintillation counting
T1 sequence (P29474 whole entry): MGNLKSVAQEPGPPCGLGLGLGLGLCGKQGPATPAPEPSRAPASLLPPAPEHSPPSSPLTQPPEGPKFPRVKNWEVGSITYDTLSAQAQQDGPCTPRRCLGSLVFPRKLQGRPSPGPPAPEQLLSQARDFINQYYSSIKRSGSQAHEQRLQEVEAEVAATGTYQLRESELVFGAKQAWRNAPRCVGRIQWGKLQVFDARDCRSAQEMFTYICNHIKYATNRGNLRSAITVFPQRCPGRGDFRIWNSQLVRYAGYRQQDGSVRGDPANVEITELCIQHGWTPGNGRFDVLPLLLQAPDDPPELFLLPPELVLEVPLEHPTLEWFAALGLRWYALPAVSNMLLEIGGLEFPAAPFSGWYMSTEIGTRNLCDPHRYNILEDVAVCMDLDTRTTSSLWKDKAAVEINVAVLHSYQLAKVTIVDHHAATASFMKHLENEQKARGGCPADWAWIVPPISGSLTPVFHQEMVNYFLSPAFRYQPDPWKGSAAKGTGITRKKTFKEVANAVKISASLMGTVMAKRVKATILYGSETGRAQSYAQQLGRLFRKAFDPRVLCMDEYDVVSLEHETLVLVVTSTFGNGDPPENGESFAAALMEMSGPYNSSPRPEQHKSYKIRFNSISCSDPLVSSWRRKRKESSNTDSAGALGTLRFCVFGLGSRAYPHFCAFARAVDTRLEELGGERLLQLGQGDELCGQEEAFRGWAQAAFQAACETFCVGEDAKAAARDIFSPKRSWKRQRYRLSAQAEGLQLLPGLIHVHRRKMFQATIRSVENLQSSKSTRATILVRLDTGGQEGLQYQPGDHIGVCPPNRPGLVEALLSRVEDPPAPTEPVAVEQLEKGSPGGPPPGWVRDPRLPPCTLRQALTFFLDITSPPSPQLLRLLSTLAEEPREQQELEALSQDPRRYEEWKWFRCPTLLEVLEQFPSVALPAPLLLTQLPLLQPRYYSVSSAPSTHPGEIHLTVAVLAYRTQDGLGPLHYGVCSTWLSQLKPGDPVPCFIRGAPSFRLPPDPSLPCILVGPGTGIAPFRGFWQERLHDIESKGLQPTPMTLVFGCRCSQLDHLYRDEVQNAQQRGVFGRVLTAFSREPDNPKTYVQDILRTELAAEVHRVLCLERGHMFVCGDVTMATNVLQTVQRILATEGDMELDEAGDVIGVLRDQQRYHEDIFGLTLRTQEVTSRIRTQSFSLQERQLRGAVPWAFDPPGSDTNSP

[2] = molecular target: Nitric oxide synthase, inducible (Homo sapiens, UniProt P35228); assay: Inhibition of human recombinant iNOS expressed in baculovirus infected insect Sf9 cells assessed as conversion of [3H]L-arginine to [3H]L-citrulline incubated for 15 mins prior to substrate addition measured after 45 mins by liquid scintillation counting
[3] = molecular target: Nitric oxide synthase 1 (Homo sapiens, UniProt P29475); assay: Inhibition of human recombinant nNOS expressed in baculovirus infected insect Sf9 cells assessed as conversion of [3H]L-arginine to [3H]L-citrulline incubated for 15 mins prior to substrate addition measured after 45 mins by liquid scintillation counting
[4] = molecular target: Nitric oxide sythases; iNOS & nNOS (Homo sapiens) (UniProt P29475+P35228); assay: Selectivity ratio of IC50 for human recombinant iNOS to IC50 for human recombinant nNOS
[5] = species on record: Homo sapiens; assay: Selectivity ratio of IC50 for human recombinant eNOS to IC50 for human recombinant nNOS
[6] = molecular target: Muscarinic acetylcholine receptor M2 (Homo sapiens) (UniProt P08172); assay: Displacement of [3H]AF-DX 384 from human recombinant muscarinic M2 receptor expressed in CHO cells at 10 uM after 60 mins; type: cell-based
Outline: (§1)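 Single-concentration (10 μM) radioligand binding screen. Specific binding = total minus nonspecific binding, with nonspecific binding taken in excess unlabeled ligand. Results were given as percent inhibition of control specific binding.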

[7] = molecular target: Muscarinic acetylcholine receptor M1 (Homo sapiens) (UniProt P11229); assay: Displacement of [3H]pirenzepine from human recombinant muscarinic M1 receptor expressed in CHO cells at 10 uM after 60 mins; type: cell-based; outline: as §1
[8] = molecular target: Mu-type opioid receptor (Homo sapiens) (UniProt P35372); assay: Displacement of [3H]DAMGO from human recombinant mu opioid receptor expressed in HEK 293 cells at 10 uM after 120 mins; type: cell-based; conditions: HEK293; outline: as §1
[9] = Cardiotoxicity in human arteries assessed as inhibition of acetylcholine-mediated vasorelaxation at 100 uM pretreated with U46619 prior to Ach challenge measured after 50 mins; type: toxicity, tissue-based, Artery
Outline: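 Human resistance artery rings (~2 mm) were wire-mounted in a myograph in Krebs-bicarbonate PSS gassed with 95% O2/5% CO2 at 37 °C, and isometric tension was recorded. After ≥30 min equilibration, rings received three KPSS (62.5 mM) challenges. Endothelial integrity was checked with U46619 (1 × 10⁻⁷ M) then ACh. Compound was added for 50 min without L-arginine, then rings were submaximally precontracted with U46619 before cumulative ACh (1 × 10⁻¹⁰ to 1 × 10⁻⁵ M).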

[10] = molecular target: Nitric oxide synthase 1 (Rattus norvegicus, UniProt P29476); assay: Inhibition of rat recombinant nNOS expressed in baculovirus infected insect Sf9 cells assessed as conversion of [3H]L-arginine to [3H]L-citrulline incubated for 15 mins prior to substrate addition measured after 45 mins by liquid scintillation counting
[11] = species on record: Rattus norvegicus; assay: Displacement of [3H]DTG from rat cerebral cortex sigma receptor at 10 uM after 120 mins; type: tissue-based; outline: as §1
[12] = molecular target: Muscarinic acetylcholine receptor M5 (Homo sapiens) (UniProt P08912); assay: Displacement of [3H]4-DAMP from human recombinant muscarinic M5 receptor expressed in CHO cells at 10 uM after 60 mins; type: cell-based; outline: as §1
[13] = system: Rattus norvegicus; assay: Analgesic activity in rat Chung model of neuropathic pain assessed as partial reversal of thermal hyperalgesia at 30 mg/kg, ip measured after 30 mins; conditions: route intraperitoneal
[14] = Cardiotoxicity in human arteries assessed as inhibition of acetylcholine-mediated vasorelaxation at 100 uM pretreated with U46619 prior to Ach challenge measured after 50 mins in presence of L-arginine; type: toxicity, tissue-based, Artery
[15] = molecular target: Kappa-type opioid receptor (Rattus norvegicus) (UniProt P34975); assay: Displacement of [3H]U 69593 from rat recombinant kappa opioid receptor expressed in CHO cells at 10 uM after 60 mins; type: cell-based; outline: as §1
[16] = molecular target: T2, Sodium-dependent noradrenaline transporter (Homo sapiens, UniProt P23975); assay: Displacement of [3H]nisoxetine from human recombinant norepinephrine transporter expressed in CHO cells at 10 uM after 120 mins; type: cell-based; outline: as §1
[17] = molecular target: Nitric oxide synthase 3 (Rattus norvegicus, UniProt Q62600); assay: Inhibition of rat recombinant eNOS expressed in baculovirus infected insect Sf9 cells assessed as conversion of [3H]L-arginine to [3H]L-citrulline incubated for 15 mins prior to substrate addition measured after 45 mins by liquid scintillation counting
[18] = molecular target: Nitric oxide synthase, inducible (Rattus norvegicus, UniProt Q06518); assay: Inhibition of rat recombinant iNOS expressed in baculovirus infected insect Sf9 cells assessed as conversion of [3H]L-arginine to [3H]L-citrulline incubated for 15 mins prior to substrate addition measured after 45 mins by liquid scintillation counting
[19] = molecular target: T2, Sodium-dependent noradrenaline transporter; assay: Displacement of [3H]nisoxetine from human recombinant norepinephrine transporter expressed in CHO cells after 120 mins; type: cell-based
[20] = molecular target: Adrenergic receptor alpha-2 (Rattus norvegicus) (UniProt P22086+P19328+P22909); assay: Displacement of [3H]RX 821002 from rat cerebral cortex alpha2 adrenergic receptor at 10 uM after 60 mins; type: tissue-based; outline: as §1
[21] = molecular target: Muscarinic acetylcholine receptor M4 (Homo sapiens) (UniProt P08173); assay: Displacement of [3H]4-DAMP from human recombinant muscarinic M4 receptor expressed in CHO cells at 10 uM after 60 mins; type: cell-based; outline: as §1
[22] = molecular target: 5-hydroxytryptamine receptor 1B (Rattus norvegicus) (UniProt P28564); assay: Displacement of [125I]CYP from rat cerebral cortex 5HT1B receptor at 10 uM after 120 mins in the presence of (-)propranolol; type: tissue-based; outline: as §1
[23] = molecular target: Muscarinic acetylcholine receptor M3 (Homo sapiens) (UniProt P20309); assay: Displacement of [3H]4-DAMP from human recombinant muscarinic M3 receptor expressed in CHO cells at 10 uM after 60 mins; type: cell-based; outline: as §1
[24] = molecular target: 5-hydroxytryptamine receptor 5A (Homo sapiens) (UniProt P47898); assay: Displacement of [3H]LSD from human recombinant 5-HT5a receptor expressed in HEK293 cells at 10 uM after 120 mins; type: cell-based; outline: as §1
[25] = system: Rattus norvegicus; assay: Analgesic activity in rat Chung model of neuropathic pain assessed as partial reversal of thermal hyperalgesia at 30 mg/kg, ip; type: functional, organism-based; set-up: dose 30 mg/kg
Outline: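 Rats anesthetized with halothane; L5 and L6 spinal nerves exposed, isolated and tightly ligated with 4-0 silk suture distal to the DRG. After surgical recovery, hyperalgesia was read as paw withdrawal latency to radiant heat applied to the paw after intraperitoneal dosing.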

[26] = molecular target: Voltage-gated inwardly rectifying potassium channel KCNH2 (Homo sapiens, UniProt Q12809); assay: Inhibition of human Erg expressed in HEK293 cells by patch clamp assay
Chain of Voltage-gated inwardly rectifying potassium channel KCNH2 (Q12809 whole entry): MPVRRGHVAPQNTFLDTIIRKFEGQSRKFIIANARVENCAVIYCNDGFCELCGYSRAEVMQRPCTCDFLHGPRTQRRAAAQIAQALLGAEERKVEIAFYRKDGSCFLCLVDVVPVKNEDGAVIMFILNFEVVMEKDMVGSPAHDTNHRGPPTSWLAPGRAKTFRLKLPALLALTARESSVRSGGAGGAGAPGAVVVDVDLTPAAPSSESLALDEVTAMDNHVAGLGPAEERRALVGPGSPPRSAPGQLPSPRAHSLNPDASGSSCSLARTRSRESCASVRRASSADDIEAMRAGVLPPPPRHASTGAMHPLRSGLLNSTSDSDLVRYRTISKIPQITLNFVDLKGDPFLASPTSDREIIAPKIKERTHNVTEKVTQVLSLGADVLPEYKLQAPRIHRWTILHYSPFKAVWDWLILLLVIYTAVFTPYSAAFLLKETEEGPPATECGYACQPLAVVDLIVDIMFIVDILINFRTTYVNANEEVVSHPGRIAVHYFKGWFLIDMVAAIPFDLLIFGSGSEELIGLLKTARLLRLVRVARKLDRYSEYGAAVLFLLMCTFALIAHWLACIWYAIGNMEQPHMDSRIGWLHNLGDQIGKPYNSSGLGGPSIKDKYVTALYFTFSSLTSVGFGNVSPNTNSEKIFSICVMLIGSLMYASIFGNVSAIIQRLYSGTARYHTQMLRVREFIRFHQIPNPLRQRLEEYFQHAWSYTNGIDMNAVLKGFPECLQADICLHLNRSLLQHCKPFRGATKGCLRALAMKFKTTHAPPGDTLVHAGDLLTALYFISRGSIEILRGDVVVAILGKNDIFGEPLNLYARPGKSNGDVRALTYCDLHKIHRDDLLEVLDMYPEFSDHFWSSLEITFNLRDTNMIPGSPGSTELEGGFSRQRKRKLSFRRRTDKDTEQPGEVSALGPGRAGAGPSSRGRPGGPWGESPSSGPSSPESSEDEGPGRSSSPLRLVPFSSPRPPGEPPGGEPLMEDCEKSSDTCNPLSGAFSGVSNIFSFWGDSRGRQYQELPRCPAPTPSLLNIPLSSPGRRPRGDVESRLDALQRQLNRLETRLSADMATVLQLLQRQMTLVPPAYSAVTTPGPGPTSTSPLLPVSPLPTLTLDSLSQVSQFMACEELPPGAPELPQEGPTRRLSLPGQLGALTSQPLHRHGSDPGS

Chain of Nitric oxide synthase 1 (Homo sapiens, UniProt P29475) (P29475 whole entry): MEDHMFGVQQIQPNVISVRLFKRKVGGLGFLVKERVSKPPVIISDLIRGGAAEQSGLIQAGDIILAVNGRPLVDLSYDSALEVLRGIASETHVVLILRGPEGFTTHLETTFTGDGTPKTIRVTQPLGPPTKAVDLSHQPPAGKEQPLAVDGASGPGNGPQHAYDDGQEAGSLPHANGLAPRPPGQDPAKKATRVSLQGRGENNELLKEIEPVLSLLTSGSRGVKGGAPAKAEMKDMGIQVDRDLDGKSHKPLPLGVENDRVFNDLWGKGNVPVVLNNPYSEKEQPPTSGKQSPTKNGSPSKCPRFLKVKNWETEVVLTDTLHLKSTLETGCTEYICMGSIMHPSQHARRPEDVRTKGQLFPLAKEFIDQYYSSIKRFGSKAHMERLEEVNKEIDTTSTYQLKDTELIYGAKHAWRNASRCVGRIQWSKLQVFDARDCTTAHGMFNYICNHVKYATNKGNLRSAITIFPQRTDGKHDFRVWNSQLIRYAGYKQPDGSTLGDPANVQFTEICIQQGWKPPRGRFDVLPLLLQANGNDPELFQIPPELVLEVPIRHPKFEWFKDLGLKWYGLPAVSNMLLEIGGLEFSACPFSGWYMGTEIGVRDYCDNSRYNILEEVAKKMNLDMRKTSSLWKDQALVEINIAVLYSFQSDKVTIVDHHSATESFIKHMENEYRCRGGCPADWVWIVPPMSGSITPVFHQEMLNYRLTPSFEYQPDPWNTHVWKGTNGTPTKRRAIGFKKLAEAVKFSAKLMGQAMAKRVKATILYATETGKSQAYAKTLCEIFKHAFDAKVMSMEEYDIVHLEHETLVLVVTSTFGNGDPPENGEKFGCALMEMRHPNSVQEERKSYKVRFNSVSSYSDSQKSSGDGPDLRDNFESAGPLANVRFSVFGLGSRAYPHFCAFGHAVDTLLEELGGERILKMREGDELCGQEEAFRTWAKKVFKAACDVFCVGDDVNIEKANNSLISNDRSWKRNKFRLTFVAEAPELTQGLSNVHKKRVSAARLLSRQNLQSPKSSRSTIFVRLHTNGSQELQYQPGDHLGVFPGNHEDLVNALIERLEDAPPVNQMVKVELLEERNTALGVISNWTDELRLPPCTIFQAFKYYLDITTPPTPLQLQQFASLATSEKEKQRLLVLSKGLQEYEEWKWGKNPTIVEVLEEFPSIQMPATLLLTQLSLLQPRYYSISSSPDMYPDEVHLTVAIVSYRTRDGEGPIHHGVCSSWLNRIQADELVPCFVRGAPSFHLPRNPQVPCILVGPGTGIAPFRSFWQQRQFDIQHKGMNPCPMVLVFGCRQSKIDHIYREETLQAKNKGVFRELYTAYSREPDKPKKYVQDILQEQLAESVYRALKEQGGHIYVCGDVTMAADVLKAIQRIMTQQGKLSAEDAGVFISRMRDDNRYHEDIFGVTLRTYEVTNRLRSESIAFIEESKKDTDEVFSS
Chain of Nitric oxide sythases; iNOS & nNOS (Homo sapiens) (P29475 whole entry, looked up): as the sequence (P29475 whole entry) above
Chain of Nitric oxide sythases; iNOS & nNOS (Homo sapiens) (P35228 whole entry, looked up): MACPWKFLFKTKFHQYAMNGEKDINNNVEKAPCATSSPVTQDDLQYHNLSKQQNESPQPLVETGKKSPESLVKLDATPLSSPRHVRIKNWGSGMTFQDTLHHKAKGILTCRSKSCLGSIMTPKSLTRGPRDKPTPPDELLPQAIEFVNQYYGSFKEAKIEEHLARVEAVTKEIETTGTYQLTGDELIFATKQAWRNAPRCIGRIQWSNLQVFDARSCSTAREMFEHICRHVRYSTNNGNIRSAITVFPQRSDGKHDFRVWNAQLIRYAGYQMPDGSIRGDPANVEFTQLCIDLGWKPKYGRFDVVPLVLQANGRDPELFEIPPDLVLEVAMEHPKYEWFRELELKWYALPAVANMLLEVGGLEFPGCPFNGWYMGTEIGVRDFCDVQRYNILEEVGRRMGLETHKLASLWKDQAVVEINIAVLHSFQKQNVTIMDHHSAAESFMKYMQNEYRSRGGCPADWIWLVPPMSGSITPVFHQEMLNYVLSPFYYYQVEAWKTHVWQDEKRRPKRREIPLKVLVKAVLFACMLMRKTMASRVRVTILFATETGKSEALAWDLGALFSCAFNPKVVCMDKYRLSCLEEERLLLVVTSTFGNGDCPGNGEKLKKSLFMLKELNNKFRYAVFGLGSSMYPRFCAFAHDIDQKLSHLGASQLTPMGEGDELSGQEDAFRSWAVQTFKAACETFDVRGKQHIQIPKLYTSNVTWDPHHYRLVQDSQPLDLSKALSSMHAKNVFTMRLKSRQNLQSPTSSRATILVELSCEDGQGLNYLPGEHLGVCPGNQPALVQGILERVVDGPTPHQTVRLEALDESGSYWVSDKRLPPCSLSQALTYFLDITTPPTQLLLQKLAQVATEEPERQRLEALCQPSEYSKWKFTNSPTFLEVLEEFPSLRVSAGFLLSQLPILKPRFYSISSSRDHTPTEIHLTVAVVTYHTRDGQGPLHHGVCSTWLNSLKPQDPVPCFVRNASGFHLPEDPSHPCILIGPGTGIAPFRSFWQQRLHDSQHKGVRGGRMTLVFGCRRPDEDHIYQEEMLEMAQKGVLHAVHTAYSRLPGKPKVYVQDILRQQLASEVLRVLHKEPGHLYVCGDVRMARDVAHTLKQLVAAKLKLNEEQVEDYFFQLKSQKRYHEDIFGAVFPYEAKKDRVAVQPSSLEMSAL
Chain of Nitric oxide synthase, inducible (Homo sapiens, UniProt P35228) (P35228 whole entry): as the sequence (P35228 whole entry, looked up) above
T2 sequence (P23975 whole entry): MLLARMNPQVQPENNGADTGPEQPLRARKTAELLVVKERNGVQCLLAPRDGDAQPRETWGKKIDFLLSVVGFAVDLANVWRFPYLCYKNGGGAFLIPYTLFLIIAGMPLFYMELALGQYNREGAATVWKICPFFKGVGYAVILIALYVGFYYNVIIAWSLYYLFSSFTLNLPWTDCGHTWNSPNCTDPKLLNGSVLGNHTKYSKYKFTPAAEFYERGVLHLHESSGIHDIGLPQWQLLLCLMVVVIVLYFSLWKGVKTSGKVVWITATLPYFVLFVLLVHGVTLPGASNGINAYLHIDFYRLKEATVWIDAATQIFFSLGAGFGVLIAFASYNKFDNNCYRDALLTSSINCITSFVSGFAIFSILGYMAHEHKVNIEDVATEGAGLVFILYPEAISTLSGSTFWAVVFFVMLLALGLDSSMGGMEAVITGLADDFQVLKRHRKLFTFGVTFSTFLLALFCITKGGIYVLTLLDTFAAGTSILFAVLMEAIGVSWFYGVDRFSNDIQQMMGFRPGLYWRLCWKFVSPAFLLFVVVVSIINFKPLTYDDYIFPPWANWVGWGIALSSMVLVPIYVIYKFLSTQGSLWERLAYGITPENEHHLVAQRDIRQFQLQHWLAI
Chain of Kappa-type opioid receptor (Rattus norvegicus) (P34975 whole entry): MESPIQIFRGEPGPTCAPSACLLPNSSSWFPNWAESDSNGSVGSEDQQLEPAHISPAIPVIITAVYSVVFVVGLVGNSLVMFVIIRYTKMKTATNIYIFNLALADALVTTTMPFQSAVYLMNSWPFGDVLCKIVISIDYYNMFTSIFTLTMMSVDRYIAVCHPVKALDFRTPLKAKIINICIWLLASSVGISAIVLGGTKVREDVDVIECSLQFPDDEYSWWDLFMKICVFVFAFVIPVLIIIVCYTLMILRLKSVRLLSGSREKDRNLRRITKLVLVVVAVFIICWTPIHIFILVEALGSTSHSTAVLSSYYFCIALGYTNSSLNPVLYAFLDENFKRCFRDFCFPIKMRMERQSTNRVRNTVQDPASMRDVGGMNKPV

Compound	IC50 [1] [µM]	IC50 [2] [µM]	IC50 [3] [µM]	Ratio IC50 [4]	Ratio IC50 [5]	also measured
N=C(Nc1ccc2c(c1)N(C1CCNC1)CC2)c1cccs1 (racemic)	7.17	8.94	0.18	50	40	
NC(=Nc1ccc2c(c1)N(CCN1CC[C@@H](O)C1)CC2)c1cccs1	7.12	6.79	0.11			
NC(=Nc1ccc2c(c1)N(CCNCCO)CC2)c1cccs1	3.36	3.41	0.07			
N=C(Nc1cc2c(cc1F)CCN2C1CCNCC1)c1cccs1	243	481	18.8	26	13	
CN[C@H]1CC[C@H](N2CCc3cc(F)c(NC(=N)c4cccs4)cc32)CC1	231	522	5.75	91	41	
NC(=Nc1ccc2c(c1)N(C1CCSCC1)CC2)c1cccs1	21.5	1.12	2.07			
NC(=Nc1ccc2c(c1)N(C1CCOCC1)CC2)c1cccs1	84.8	> 100	3.26			
NC(=Nc1ccc2c(c1)N(C1CCCCC1)CC2)c1cccs1	109	> 100	4.07			
N=C(Nc1ccc2c(c1)N(CCN1CC[C@@H](O)C1)CC2)c1cccs1				62	71	
CN[C@H]1CC[C@@H](N2CCc3ccc(NC(=N)c4cccs4)cc32)CC1	195	83	0.37			inhibition [6]: 80%; inhibition [7]: 80%; inhibition [8]: 52%; Activity [9]: Not Active; IC50 [10]: 1.93 µM; inhibition [11]: 72%; inhibition [12]: 90%; MPE [13]: 66%; Activity [14]: Not Active; inhibition [15]: 69%; inhibition [16]: 86%; IC50 [17]: 4.16 µM; IC50 [18]: 2.34 µM; IC50 [19]: 4.4 µM; inhibition [20]: 58%; inhibition [21]: 95%; inhibition [22]: 60%; inhibition [23]: 85%; inhibition [24]: 59%; Activity [25]: Active
N=C(Nc1ccc2c(c1)N(C1CCNCC1)CC2)c1cccs1				4	183	
N=C(Nc1ccc2c(c1)N(CCNCCO)CC2)c1cccs1				49	48	
CN1CCC[C@H]1CCN1CCCc2cc(NC(=N)c3cccs3)ccc21						Activity [9]: Active; Activity [14]: Active; IC50 [26]: 4.7 µM
NC(=Nc1ccc2c(c1)N(C1CCNCC1)CC2)c1cccs1	99	2.39	0.54			
N=C(Nc1ccc2c(c1)N(C1CCSCC1)CC2)c1cccs1				0.5	10	
N=C(Nc1ccc2c(c1)N(C1CCCCC1)CC2)c1cccs1					27	
N=C(Nc1ccc2c(c1)N(C1CCOCC1)CC2)c1cccs1					26	
CN[C@H]1CC[C@H](N2CCc3ccc(NC(=N)c4cccs4)cc32)CC1	237	189	2.12			
CN[C@H]1CC[C@@H](N2CCc3cc(F)c(NC(=N)c4cccs4)cc32)CC1	220	897	5.82	154	38	
